Compounds with a hit are over-represented: about 2.2% of the library has one in this group of screens.
FAK inh – blocks human focal adhesion kinase activity; biochemical FAK kinase activity assay; inhibition, %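 (tested at 7 µM)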; 97,000 compounds, 0.84% hits; in the data active means inhibition above about 19%;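 further: 0% = DMSO and 100% = reference compound high control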
Plk1 PBD FP – inhibitors of human Plk1 polo box domain binding. P53350. Plk1 PBD phosphopeptide binding, fluorescence polarization. inhibition, %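 (tested at about 20 µM)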. 97,000 compounds, 0.13% hits. AID 693; in the data active means inhibition above about 34%, passing the limit was not always enough
HIV Rev-RRE inh – HIV Rev-RRE protein-RNA interaction inhibition; 97,000 compounds, 0.79% hits; P05866; Rev peptide-RRE RNA binding, FRET; AID 704; inhibition, % at 8 µM;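 active means inhibition above the screen-wide mean plus 3 SD, cut at about 35% in these data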;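 further: 0% = median DMSO wells and 100% = median Neomycin B control wells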
Target sequence (P05866 whole entry, looked up): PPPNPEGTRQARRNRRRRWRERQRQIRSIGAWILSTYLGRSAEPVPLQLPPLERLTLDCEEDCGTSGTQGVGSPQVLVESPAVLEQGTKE
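Test system: labelled RRE RNA duplex and labelled Rev peptide. Times: 5 min compound–RNA preincubation, then 15 min with peptide, 25 °C. Doses: single-dose 8 µM. Measured by: FRET, excitation 480 nm, emission 540 nm donor and 671 nm acceptor. Measure: % inhibition of FRET ratio versus controls.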
PLK1 inh – blocks human PLK1 kinase activity | inhibition, % at 10 µM | AID 619 | P53350 | 97,000 compounds, 0.53% hits | recombinant PLK1 kinase, TR-FRET peptide phosphorylation;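 active means inhibition of 50% or more in the single-concentration screen; inactive means inhibition below 50%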;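 further: 0% = DMSO max control and 100% = H-89 dihydrochloride min control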
cytoskel mod – cytoskeleton assembly modification; HUVEC TNFa F-actin phalloidin imaging, high content; inhibition, % at 2 µM; 91,000 compounds, 0.18% hits;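 active means inhibition above the batch mean plus 3 SD and confirmed as a hit by visual image inspection, cut at about 30% in these data, passing the limit was not always enough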
E-sel TNF inh – blocks E-selectin expression induced by TNF alpha | HUVEC TNFa-induced E-selectin immunofluorescence, high content | 120,000 compounds, 0.71% hits | inhibition, % at 2 µM;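 active means inhibition above the batch mean plus 3 SD, and confirmed as a hit on visual image review, cut at about 43% in these data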;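 further: 0% = TNF-stimulated DMSO wells and 100% = unstimulated control wells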
Active calls of the source: *; . = no result given; [ ] = dose if it differs, or a comment.

SMILES | FAK inh | Plk1 PBD FP | HIV Rev-RRE inh | PLK1 inh | cytoskel mod | E-sel TNF inh
CCCCNc1nc2ccccc2n1CC(=O)Nc1c(C)cccc1CC | . | . | . | . | . | 2
COc1cccc(C(=O)OCC(=O)c2c[nH]c3ccccc23)c1O | . | . | . | . | . | -5
O=[N+]([O-])c1cccc(/C=C/c2nc(C=Nc3ccccc3)c(O)o2)c1 | 1 | 6 | 41* | -8 | -22 | .
Cn1c(-c2c(N)n(CCCc3ccccc3)c3nc4ccccc4nc23)nc2ccccc21 | -1 | -9 | 45* | -19 | 6 | -11
O=C(N/N=C/c1ccc2c(c1)OCO2)/C(=C/c1ccc2c(c1)OCO2)NC(=O)c1ccccc1 | 1 | 18 | 1 | -15 | 3 | -1
O=C(Cn1ncc(Cl)c(Cl)c1=O)N1CCN(S(=O)(=O)c2ccc3ccccc3c2)CC1 | . | . | . | . | . | 32
COc1ccc(NCc2nc3ccccc3n2CCOc2ccc(C)cc2)cc1 | . | . | . | . | . | 16
COC(=O)c1cc2c(s1)CS(=O)C2 (stereo unspecified) | 0 | -2 | 2 | -2 | . | 96*
COc1ccccc1-n1c(=O)[nH]c2c(C(N)=O)nc(C3CCCCC3)nc21 | 0 | 13 | 11 | 24 | 7 | 68*
CC(=O)Nc1nc2n(n1)C(c1ccccc1)C=C(c1ccccc1)N2 (stereo unspecified) | 4 | -8 | 19 | -7 | -3 | .
CC12CC(NC(=O)N1Cc1ccccc1)c1ccccc1O2 (stereo unspecified) | -3 | -17 | 4 | -5 | 2 | .
CSc1ccccc1NC(=S)N/N=C/c1cccn1Cc1ccc(F)cc1 | . | . | . | . | . | -75
CN=C(NC#N)SCC(=O)c1ccc(Cl)cc1Cl | 15 | 9 | 0 | 62* | -16 | -11
Cc1cc(C)cc(-c2nnc(SCc3ccc(C(=O)O)cc3)o2)c1 | . | . | . | . | . | -9
Nc1nc(C(=O)N2CCOCC2)nn1S(=O)(=O)c1ccc(Cl)cc1 | 2 | -20 | 5 | -7 | 3 | 0
O=C(N/N=C/c1cc(Br)ccc1O)c1ccccc1Cl | . | . | . | . | . | -3
CC(C)(C)NC(=O)C1N(c2cccnc2)C(=O)C2C(C(=O)Nc3ccccc3F)C3(C)C=CC21O3 (stereo unspecified) | 0 | -3 | 3 | -20 | 72* | -14
Cc1cccc(NC(=S)NN(Cc2ccccc2)c2ccccc2)c1C | -1 | -9 | -2 | -4 | 10 | .
CN=C(Nc1cc(C)nn1CCC#N)c1ccccc1 | -3 | 2 | 4 | -5 | -39 | -11
O=C1/C(=C/Nc2ccc3c(c2)OCO3)CCc2ccccc21 | 1 | 1 | 46* | 2 | . | .
CC(C)(C)OC(=O)NNC(=O)NC12CC3CC(CC(C3)C1)C2 | . | . | . | . | . | 66*
CCCOC(=O)C1=C(C)NC2=C(C(=O)CCC2)C1c1cccs1 (stereo unspecified) | 13 | -20 | 1 | -15 | 5 | 2
O=C1CC(N(Cc2cccs2)C(=O)Nc2ccccc2)C(=O)N1c1ccc(Cl)cc1 (stereo unspecified) | . | . | . | . | . | 70*
COc1ccccc1N=c1oc2cc(O)ccc2cc1C(N)=O | 7 | -59 | 63* | -3 | 4 | 29
Cc1nnc2sc(-c3ccc(NC(=O)c4ccc(-c5ccc(Cl)cc5Cl)o4)cc3)nn12 | 28* | -10 | 19 | -19 | -6 | -1
SMILES | FAK inh | Plk1 PBD FP | HIV Rev-RRE inh | PLK1 inh | cytoskel mod | E-sel TNF inh
Cc1nn(CCc2nn[nH]n2)c2nc(-c3ccc(C4CCCCC4)cc3)cc(C(F)(F)F)c12 | . | . | . | . | . | -34
COc1cc(C2C(C#N)=C(N)Oc3c2oc(CO)cc3=O)cc(OC)c1OC (stereo unspecified) | 2 | 0 | 10 | -15 | 8 | 100*
COc1ccc(N(CN2C(=O)C3C4C=CC(C4)C3C2=O)C(=O)c2ccco2)cc1 (stereo unspecified) | -3 | 52* | -1 | 1 | -3 | 15
O=C(Oc1cccc(/C=N/Nc2nc(Nc3ccccc3)nc(N3CCOCC3)n2)c1)c1ccco1 | . | . | . | . | . | 18
Cc1ccc(-c2nc3cccnc3s2)cc1NC(=O)C1c2ccccc2Oc2ccccc21 | . | . | . | . | . | -13
CCS(=O)(=O)N1CCC(C(=O)NC2CCCCC2)CC1 | -1 | 19 | 9 | 3 | 31* | 10
CCCn1cc(SCC(=O)NCc2ccco2)c2ccccc21 | 10 | 4 | 9 | -17 | -33 | -11
CS(=O)(=O)N1CCN(c2ccccc2NC(=O)c2ccco2)CC1 | 13 | 5 | 10 | -8 | -5 | -5
O=C(c1ccccc1)c1ccc(OCC(O)CN2CCCCC2)cc1 (stereo unspecified) | 0 | 31 | -3 | -15 | 4 | -5
Cc1cccn2c(=O)c(C=NCCO)c(Nc3ccc(Cl)cc3)nc12 | . | . | . | . | . | 19
COC(=O)CC(NC(=O)c1cccs1)c1ccc(OC)c(OC)c1 (stereo unspecified) | . | . | . | . | . | -13
CCNc1ccccc(C(=O)/C=C/c2ccc3c(c2)OCO3)c1=O | 1 | 7 | 55* | 8 | 8 | -1
CN(C)/C=N/c1cc(=O)n(C)c(=O)n1Cc1ccccc1 | . | . | . | . | . | -17
CC1CCN(S(=O)(=O)c2cccc(C(=O)Nc3ccccc3)c2)CC1 | . | . | . | . | . | -29
Cc1ccc(NC(=O)c2ccc(NCc3ccco3)c([N+](=O)[O-])c2)cc1Cl | . | . | . | . | . | -8
CCCCCCNC1=NCCS1 | . | . | . | . | . | -7
CC(C)(C)OC(=O)NCC(=O)N1CCC(C(=O)O)CC1 | -2 | 0 | 6 | -3 | 18 | 69*
CN(/C(=N\S(=O)(=O)c1ccccc1)C(F)(F)F)c1ccccc1 | 10 | 6 | 37* | -8 | -34 | -10
Cc1ccc(NC(=O)/C(C#N)=C/c2ccc(C)s2)c(C)c1 | -1 | -20 | 37* | -9 | 5 | 4
Cc1noc(/C=C/c2ccc(-c3ccccc3Cl)o2)c1[N+](=O)[O-] | 2 | -157 | 103*[fluorescence artefact?] | -13 | 0 | .
O=C(O)CC(C(=O)O)N1C(=O)/C(=C/c2ccc(-c3nc4ccccc4s3)o2)SC1=S (stereo unspecified) | -1 | -24 | 52* | 19 | 6 | 7
Cc1cc2c(c(=O)n1Cc1cccnc1)C(c1ccccc1)C(C#N)=C(N)O2 (stereo unspecified) | 5 | -4 | 8 | -4 | -15 | .
O=S(=O)(Nc1ccc(N2CCCCC2)cc1)c1ccc(F)c(F)c1 | . | . | . | . | . | -10
CC1(C)CC(=O)C2=C(C1)NCN(Cc1ccc3c(c1)OCO3)C2 | -2 | 0 | 7 | -15 | 1 | 49*
COc1ccc(-c2ccc3c(N)c(C(=O)c4cccc(OC)c4)sc3n2)cc1 | 0 | 18 | 55* | -16 | -1 | 13
CC(C(=O)Nc1ccccc1Oc1ccccc1)c1ccccc1 (stereo unspecified) | . | . | . | . | . | -1

Bioassay records from PubChem BioAssay.
